From ChEMBL document CHEMBL1152494, “Synthesis of some new 1,3,4-thiadiazol-2-ylmethyl-1,2,4-triazole derivatives and investigation of their antimicrobial activities” (2009)
Calls of active or inactive are those of the source. No cut-off for these calls is given here.

Key:
Candida albicans [1] = test: Antimicrobial activity against Candida albicans ATCC 60193 at 5 ug after 18 hrs by agar-well diffusion assay; format: functional; details: ATCC 60193, 18 h, read-out: IZ
Method in brief: (§1)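 Yeasts were suspended in Mueller Hinton broth at about 10⁶ cfu/mL and flood-inoculated onto Sabouraud dextrose agar, then dried. Samples in DMSO went into 5-mm wells. Plates were incubated 18 h at 35 °C and inhibition zones were measured. Fluconazole was the standard, with a DMSO solvent control.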

Candida tropicalis [2] = test: Antimicrobial activity against Candida tropicalis ATCC 13803 at 5 ug after 18 hrs by agar-well diffusion assay; format: functional; details: ATCC 13803, 18 h, read-out: IZ; method in brief: as §1
Bacillus cereus = test: Antimicrobial activity against Bacillus cereus 702 Roma after 18 hrs by agar-well diffusion assay; format: functional
Method in brief: (§2)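 Organisms suspended in Mueller Hinton broth, diluted to about 10⁶ cfu/mL, and flood-inoculated onto Mueller Hinton agar, then dried. Samples dissolved in DMSO were added to 5 mm wells cut in the agar. Plates were incubated 18 h at 35 °C, and inhibition zones were measured. Ampicillin was the standard drug, with a DMSO solvent control.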

[3] = system: Yersinia pseudotuberculosis; test: Antimicrobial activity against Yersinia pseudotuberculosis ATCC 911 after 18 hrs by agar-well diffusion assay; format: functional
Method in brief: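 Bacteria were suspended in Mueller Hinton broth at about 10⁶ cfu/mL and flood-inoculated onto Mueller Hinton agar, then dried. Samples in DMSO went into 5-mm cork-bored wells. Plates were incubated 18 h at 35 °C and the zone of inhibition was read. Ampicillin was the standard, with a DMSO solvent control.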

Escherichia coli = test: Antimicrobial activity against Escherichia […] after 18 hrs by agar-well diffusion assay; format: functional; method in brief: as §2
Candida tropicalis [4] = test: Antimicrobial activity against Candida tropicalis ATCC 13803 after 18 hrs by agar-well diffusion assay; format: functional
Method in brief: (§3)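 Yeast suspended in Mueller Hinton broth at about 10⁶ cfu/mL and flood-inoculated onto Sabouraud dextrose agar, then dried. Samples dissolved in DMSO were placed in 5 mm wells bored in the agar. After 18 h at 35 °C, the zone of inhibition was measured. Fluconazole was the standard drug, with a DMSO solvent control.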

Enterococcus faecalis = test: Antimicrobial activity against Enterococcus faecalis ATCC 29212 after 18 hrs by agar-well diffusion assay; format: functional; method in brief: as §2
Candida albicans [5] = test: Antimicrobial activity against Candida albicans ATCC 60193 after 18 hrs by agar-well diffusion assay; format: functional; method in brief: as §3
Staphylococcus aureus = test: Antimicrobial activity against Staphylococcus aureus ATCC […] after 18 hrs by agar-well diffusion assay; format: functional, ATCC 25923; method in brief: as §2
Pseudomonas aeruginosa = test: Antimicrobial activity against Pseudomonas aeruginosa ATCC 27853 after 18 hrs by agar-well diffusion assay; format: functional; method in brief: as §2

SMILES | zone of inhibition at 5 µg/disc (Candida albicans [1]) [mm] | zone of inhibition at 5 µg/disc (Candida tropicalis [2]) [mm] | inhibition zone (IZ) (Bacillus cereus) | inhibition zone (IZ) [3] | inhibition zone (IZ) (Escherichia coli) | inhibition zone (IZ) (Candida tropicalis [4]) | inhibition zone (IZ) (Enterococcus faecalis) | inhibition zone (IZ) (Candida albicans [5]) | inhibition zone (IZ) (Staphylococcus aureus) [mm] | inhibition zone (IZ) (Pseudomonas aeruginosa) | inhibition zone (IZ) (Staphylococcus aureus; ATCC 25923)
OC(Cn1cncn1)(Cn1cncn1)c1ccc(F)cc1F [FLUCONAZOLE] | 25 | 25 |  |  |  |  |  |  |  |  | 
COc1ccc(Nc2nnc(Cn3nc(-c4ccc(C)cc4)n(N)c3=O)s2)cc1 |  |  | 23 mm | 22 mm | 30 mm | inactive | 20 mm | inactive | 28 | >30 mm | 
Cc1ccc(-c2nn(Cc3nnc(N(C)c4ccccc4)s3)c(=O)n2N)cc1 |  |  | 7 mm | inactive | inactive | 6 mm | inactive | inactive |  | inactive | inactive
Cc1ccc(-c2nn(Cc3nn(CN4CCN(C)CC4)c(=S)n3-c3ccc(F)cc3)c(=O)n2/N=C/c2ccc(F)cc2)cc1 |  |  | 8 mm | inactive | inactive | inactive | inactive | inactive |  | inactive | inactive
CCSc1nnc(Cn2nc(-c3ccc(C)cc3)n(N)c2=O)n1-c1ccc(F)cc1 |  |  | 9 mm | inactive | inactive | 6 mm | inactive | 6 mm | 8 | inactive | 
Cc1ccc(-c2nn(Cc3nnc(S)n3-c3ccc(F)cc3)c(=O)n2/N=C/c2ccc(F)cc2)cc1 |  |  | 20 mm | 22 mm | 25 mm | inactive | 20 mm | inactive | 24 | 30 mm | 
COc1ccc(-n2c(Cn3nc(-c4ccc(C)cc4)n(N)c3=O)nnc2SC)cc1 |  |  | inactive | inactive | inactive | inactive | inactive | inactive |  | inactive | inactive
CSc1nnc(Cn2nc(-c3ccc(C)cc3)n(N)c2=O)n1-c1ccccc1 |  |  | inactive | inactive | inactive | inactive | inactive | inactive |  | inactive | inactive
Cc1ccc(-c2nn(Cc3nn(CNCCN4CCOCC4)c(=S)n3-c3ccccc3)c(=O)n2N)cc1 |  |  | inactive | inactive | inactive | inactive | inactive | inactive |  | inactive | inactive
Cc1ccc(-c2nn(Cc3nnc(S)n3-c3ccccc3)c(=O)n2/N=C/c2ccc(F)cc2)cc1 |  |  | 20 mm | 25 mm | 25 mm | inactive | 20 mm | inactive | 28 | 30 mm | 
